Experimental data taken from ChEMBL document CHEMBL1145826, “New pyrimido[5,4-b]indoles as ligands for alpha(1)-adrenoceptor subtypes” (J Med Chem, 2003).

Key:
[1] = target: T1, Alpha-1D adrenergic receptor (Homo sapiens, UniProt P25100); assay: Binding affinity towards Alpha-1D adrenergic receptor
T1 sequence (P25100 whole entry): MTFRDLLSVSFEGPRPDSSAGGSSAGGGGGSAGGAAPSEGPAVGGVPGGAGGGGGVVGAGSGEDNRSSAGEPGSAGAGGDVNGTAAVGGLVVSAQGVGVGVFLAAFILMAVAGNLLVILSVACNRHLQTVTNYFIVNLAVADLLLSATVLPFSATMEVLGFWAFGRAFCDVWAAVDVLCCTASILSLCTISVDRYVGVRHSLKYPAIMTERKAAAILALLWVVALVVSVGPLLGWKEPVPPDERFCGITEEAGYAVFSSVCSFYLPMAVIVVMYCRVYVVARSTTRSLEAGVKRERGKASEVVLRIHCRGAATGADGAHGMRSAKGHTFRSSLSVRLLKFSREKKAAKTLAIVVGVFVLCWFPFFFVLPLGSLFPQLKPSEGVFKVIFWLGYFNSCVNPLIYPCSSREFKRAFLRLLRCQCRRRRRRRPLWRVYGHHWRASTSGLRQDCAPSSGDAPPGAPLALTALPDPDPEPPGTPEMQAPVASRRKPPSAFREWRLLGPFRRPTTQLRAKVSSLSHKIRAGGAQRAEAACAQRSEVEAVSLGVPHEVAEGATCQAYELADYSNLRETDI
In short: (§1)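 Human α1A-, α1B- or α1D-AR stably expressed in HEK293 cells (calcium phosphate transfection, subclones chosen for high expression); membranes from scraped, homogenized cells spun at 30000g. Three experiments in duplicate, mean ± SE.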

[2] = target: T2, Alpha-1A adrenergic receptor (Homo sapiens, UniProt P35348); assay: Binding affinity towards Alpha-1A adrenergic receptor; in short: as §1
T2 sequence (P35348 whole entry): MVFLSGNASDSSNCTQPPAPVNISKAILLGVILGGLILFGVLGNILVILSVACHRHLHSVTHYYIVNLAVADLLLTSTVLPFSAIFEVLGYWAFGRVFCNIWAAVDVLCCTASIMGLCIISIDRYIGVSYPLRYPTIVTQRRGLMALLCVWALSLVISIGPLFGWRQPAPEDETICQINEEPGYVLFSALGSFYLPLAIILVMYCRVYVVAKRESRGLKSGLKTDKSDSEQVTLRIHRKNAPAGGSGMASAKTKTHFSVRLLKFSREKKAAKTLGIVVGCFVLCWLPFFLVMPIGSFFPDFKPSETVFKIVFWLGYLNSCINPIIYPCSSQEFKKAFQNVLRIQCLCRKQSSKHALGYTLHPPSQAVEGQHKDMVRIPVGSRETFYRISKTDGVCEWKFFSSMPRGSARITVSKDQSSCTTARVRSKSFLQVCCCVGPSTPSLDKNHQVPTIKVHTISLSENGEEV

[3] = target: T3, Alpha-1B adrenergic receptor (Homo sapiens, UniProt P35368); assay: In vitro binding affinity at human Alpha-1B adrenergic receptor.; in short: as §1
T3 sequence (P35368 whole entry): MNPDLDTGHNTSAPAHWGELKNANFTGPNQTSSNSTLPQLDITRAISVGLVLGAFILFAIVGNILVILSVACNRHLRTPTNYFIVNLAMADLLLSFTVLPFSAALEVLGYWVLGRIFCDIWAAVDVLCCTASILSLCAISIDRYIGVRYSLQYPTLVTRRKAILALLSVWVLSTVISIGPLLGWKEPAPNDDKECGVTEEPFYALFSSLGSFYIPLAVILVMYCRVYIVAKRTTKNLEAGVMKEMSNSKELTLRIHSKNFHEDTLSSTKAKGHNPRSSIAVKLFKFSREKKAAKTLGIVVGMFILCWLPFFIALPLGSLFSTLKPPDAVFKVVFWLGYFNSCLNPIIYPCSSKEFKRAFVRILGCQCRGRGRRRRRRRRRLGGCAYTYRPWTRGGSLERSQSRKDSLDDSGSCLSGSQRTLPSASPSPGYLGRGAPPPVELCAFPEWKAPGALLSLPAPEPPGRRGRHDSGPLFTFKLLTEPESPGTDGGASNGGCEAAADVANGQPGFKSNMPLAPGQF

[4] = target: T1, Alpha-1D adrenergic receptor; assay: In vitro binding affinity at human Alpha-1D adrenergic receptor.; in short: as §1
[5] = target: T2, Alpha-1A adrenergic receptor; assay: In vitro binding affinity at human Alpha-1A adrenergic receptor.; in short: as §1
Rattus norvegicus = organism: Rattus norvegicus; assay: Inhibition of [3H]inositol Phosphate formation by 100 uM norepinephrine in rat hippocampal slices.; assay type: functional, Hippocampus
In short: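 Rat hippocampal slices equilibrated in Krebs-Henseleit buffer (pH 7.4, 95% O2/5% CO2) at 37 °C for 30 min, labeled 60 min with 0.3 µM myo-[2-3H]inositol. LiCl 7 mM added, then 100 µM norepinephrine 10 min later, test compound (1 µM) 5 min before agonist. After 60 min, stopped with chloroform/methanol; [3H]inositol monophosphate isolated by anion exchange, dpm/mg protein, ≥4 determinations.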

[6] = target: Adrenergic receptor alpha-1 (Homo sapiens) (UniProt P35348+P25100+P35368); assay: Selectivity for alpha 1A-Adrenergic receptors compared to 1D-Adrenergic receptors.; assay type: protein assay

SMILES: CC(C)(C)c1ccc(N2CCN(CCn3cnc4c5ccccc5nc-4c3O)CC2)cc1
- Ki [1]: > 10000 nM
- Ki [2]: > 10000 nM
- Ki [3]: > 10000 nM

SMILES: CC(C)c1ccc(N2CCN(CCn3c(=O)[nH]c4c(sc5ccccc54)c3=O)CC2)cc1
- Ki [1]: 126 nM

SMILES: O=c1[nH]c2c([nH]c3ccccc32)c(=O)n1CCN1CCN(c2ccc(C3CCCCC3)cc2)CC1
- inhibition at 1 µM [2]: 7%

SMILES: CCOc1ccccc1N1CCN(CCn2cnc3c4ccccc4nc-3c2O)CC1
- Ki [1]: 6.03 nM
- Ki [2]: 9.77 nM
- Ki [3]: 61.7 nM

SMILES: COc1ccccc1C1CCN(CCn2c(=O)[nH]c3c([nH]c4ccccc43)c2=O)CC1
- Ki [1]: 0.933 nM
- Ki [2]: 1.55 nM
- Ki [3]: 2.88 nM

SMILES: C[C@H](CN1CCN(c2cc(F)c(F)cc2F)CC1)N1C(=O)CC2(CCCC2)CC1=O
- Ki [4]: 1.6 nM
- Ki [5]: 294 nM

SMILES: CCOc1ccccc1N1CCN(CCn2c(=O)[nH]c3c([nH]c4ccccc43)c2=O)CC1
- Ki [1]: 1.58 nM
- Ki [2]: 7.24 nM
- Ki [3]: 14.5 nM

SMILES: COc1ccccc1N1CCN(CCn2cnc3c4ccccc4nc-3c2O)CC1
- Ki [1]: 0.724 nM
- Ki [2]: 1.41 nM
- Ki [3]: 13.8 nM

SMILES: O=c1[nH]c2c([nH]c3ccccc32)c(=O)n1CCN1CCN(c2ccccc2O)CC1
- Ki [1]: 0.631 nM
- Ki [2]: 8.91 nM
- Ki [3]: 11.7 nM

SMILES: Cc1nc2c3ccccc3nc-2c(O)n1CCN1CCN(c2ccc(C(C)C)cc2)CC1
- Ki [1]: 1700 nM
- Ki [2]: 3550 nM
- Ki [3]: 4070 nM

SMILES: CCCCc1ccc(N2CCN(CCn3c(=O)[nH]c4c([nH]c5ccccc54)c3=O)CC2)cc1
- Ki [1]: 245 nM

SMILES: CCc1nc2c3ccccc3nc-2c(O)n1CCCN1CCN(c2ccccc2OC)CC1
- Ki [1]: 12.6 nM
- Ki [2]: 10.7 nM
- Ki [3]: 27.5 nM

SMILES: O=c1[nH]c2c([nH]c3ccccc32)c(=O)n1CCN1CCN2c3ccccc3OCC2C1 (configuration not stated)
- Ki [1]: 126 nM
- Ki [2]: 7940 nM
- Ki [3]: 7760 nM

SMILES: COc1ccccc1N1CCN(CCn2c(=O)[nH]c3c([nH]c4ccccc43)c2=O)CC1
- Ki [3]: 1.82 nM
- Activity (Rattus norvegicus): 3987 dpm (mg of protein)-1

SMILES: CC(C)c1ccc(N2CCN(CCn3cnc4c5ccccc5nc-4c3O)CC2)cc1
- Ki [1]: > 10000 nM
- Ki [2]: > 10000 nM
- Ki [3]: > 10000 nM

SMILES: COc1ccccc1N1CCN(CCCn2c(C)nc3c4ccccc4nc-3c2O)CC1
- Ki [1]: 2.57 nM
- Ki [2]: 4.9 nM
- Ki [3]: 26.9 nM

SMILES: COc1ccccc1N1CCN(CCCn2cnc3c4ccccc4nc-3c2O)CC1
- Ki [1]: 16.2 nM
- Ki [2]: 16.6 nM
- Ki [3]: 162 nM

SMILES: O=c1[nH]c2c([nH]c3ccccc32)c(=O)n1CCN1CCN(c2ccccc2Cl)CC1
- Ki [1]: 3.63 nM
- Ki [2]: 4.68 nM
- Ki [3]: 2.57 nM

SMILES: CC(C)(C)c1ccc(N2CCN(CCn3c(=O)[nH]c4c([nH]c5ccccc54)c3=O)CC2)cc1
- inhibition at 1 µM [2]: 8%
- Activity (Rattus norvegicus): 10390 dpm (mg of protein)-1

SMILES: CCc1nc2c3ccccc3nc-2c(O)n1CCN1CCN(c2ccccc2OC)CC1
- Ki [1]: 6.92 nM
- Ki [2]: 49 nM
- Ki [3]: 245 nM

SMILES: COc1ccccc1N1CCN(Cn2nc(-c3ccccc3)c3c(C)onc3c2=O)CC1
- Ki [4]: 316 nM

SMILES: CC(C)c1ccc(N2CCN(CCn3c(=O)[nH]c4c([nH]c5ccccc54)c3=O)CC2)cc1
- Ki [1]: 35.5 nM
- Ki [3]: 9550 nM

SMILES: COc1ccccc1N1CCN(CCn2c(C)nc3c4ccccc4nc-3c2O)CC1
- Ki [3]: 20.9 nM

SMILES: Cc1nc2c3ccccc3nc-2c(O)n1CCN1CCN2c3ccccc3OCC2C1 (configuration not stated)
- Ki [1]: > 10000 nM
- Ki [2]: > 10000 nM
- Ki [3]: > 10000 nM

SMILES: COc1ccccc1N1CCN(CCn2nc(-c3ccccc3)c3c(C)onc3c2=O)CC1
- Ki [3]: 31.1 nM
- Ki [4]: 1.5 nM
- Ki [5]: 1.4 nM
- Ratio [6]: 0.9

SMILES: Cc1nc2c3ccccc3nc-2c(O)n1CCN1CCN(c2ccc(C(C)(C)C)cc2)CC1
- Ki [1]: 97.7 nM
- Ki [2]: 603 nM
- Ki [3]: 2040 nM

SMILES: C=Cc1sc2ccc(Cl)c3c2c1CN(C)CC3
- Ratio [6]: 22.5

SMILES: N#CCc1ccc(N2CCN(CCn3c(=O)[nH]c4c([nH]c5ccccc54)c3=O)CC2)cc1
- Ki [1]: 10 nM

SMILES: COc1cc2c(cc1O)CCN1Cc3c(ccc(O)c3OC)C[C@@H]21
- Ki [3]: 360 nM
- Ki [4]: 25 nM
- Ki [5]: 616 nM
- Ratio [6]: 24.6

SMILES: CCC(C)c1ccc(N2CCN(CCn3c(=O)[nH]c4c([nH]c5ccccc54)c3=O)CC2)cc1 (configuration not stated)
- Ki [1]: 60.3 nM
